Measured values from ChEMBL document CHEMBL2169881, “Synthesis and biological activity of obatoclax derivatives as novel and potent SHP-1 agonists” (Eur J Med Chem, 2012).
One block for each compound: values may come before it. Active and inactive are the calls of the source. The rule behind the calls is not given here.

Columns and labels:
Type in all cases: functional, cell-based
[1] = molecular target: Tyrosine-protein phosphatase non-receptor type 6 (Homo sapiens) (UniProt P29350); test: Agonist activity at SHP1 in human PLC5 cells assessed as increase in SHP1 level at 10 uM after 12 hrs by Western blot analysis
Procedure, shortened: (§1)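 PLC5 cells (ATCC) grown in DMEM with 10% FBS, penicillin G, streptomycin and amphotericin B at 37 °C, 5% CO2. Cells treated at 10 μM for 12 h. Lysates immunoblotted for p-STAT3, STAT3, SHP-1, Mcl-1, survivin, cyclin D1, PARP, with actin as loading control.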

[2] = molecular target: Tyrosine-protein phosphatase non-receptor type 6 (Homo sapiens) (UniProt P29350); test: Agonist activity at SHP1 in human PLC5 cells at 10 uM after 6 hrs by immunoprecipitation method
[3] = molecular target: Tyrosine-protein phosphatase non-receptor type 6 (Homo sapiens) (UniProt P29350); test: Agonist activity at SHP1 in human PLC5 cells assessed as decrease in pSTAT3-mediated cyclinD1 level at 10 uM after 12 hrs by Western blot analysis; procedure, shortened: as §1
[4] = molecular target: Tyrosine-protein phosphatase non-receptor type 6 (Homo sapiens) (UniProt P29350); test: Agonist activity at SHP1 in human PLC5 cells assessed as decrease in pSTAT3-mediated survivin level at 10 uM after 12 hrs by Western blot analysis; procedure, shortened: as §1
[5] = molecular target: Tyrosine-protein phosphatase non-receptor type 6 (Homo sapiens) (UniProt P29350); test: Agonist activity at SHP1 in human PLC5 cells assessed as decrease in pSTAT3-mediated Mcl1 level at 10 uM after 12 hrs by Western blot analysis; procedure, shortened: as §1
[6] = molecular target: Tyrosine-protein phosphatase non-receptor type 6 (Homo sapiens) (UniProt P29350); test: Agonist activity at SHP1 in human PLC5 cells assessed as inhibition of STAT3 Y705 phosphorylation at 10 uM after 12 hrs by Western blot analysis; procedure, shortened: as §1
[7] = molecular target: Tyrosine-protein phosphatase non-receptor type 6 (Homo sapiens) (UniProt P29350); test: Agonist activity at SHP1 in human PLC5 cells assessed as inhibition of IL6-induced STAT3 phosphorylation at 10 uM incubated for 24 hrs prior to IL6-induction measured after 30 mins by sandwich ELISA
Procedure, shortened: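 PLC5 cells, cultured in DMEM/10% FBS with antibiotics at 37 °C, 5% CO2, were pretreated with compound at 10 μM for 24 h. IL-6 (10 ng/mL) stimulation followed for 30 min before STAT3 activity was read.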

[8] = Cytotoxicity against human PLC5 cells by MTT assay
Procedure, shortened: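 MTT viability assay on PLC5 hepatocellular carcinoma cells maintained in DMEM with 10% FBS, penicillin, streptomycin and amphotericin B at 37 °C, 5% CO2. IC50 is the concentration giving 50% growth inhibition, interpolated from dose–response curves.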

Sequence of Tyrosine-protein phosphatase non-receptor type 6 (Homo sapiens) (P29350 whole entry): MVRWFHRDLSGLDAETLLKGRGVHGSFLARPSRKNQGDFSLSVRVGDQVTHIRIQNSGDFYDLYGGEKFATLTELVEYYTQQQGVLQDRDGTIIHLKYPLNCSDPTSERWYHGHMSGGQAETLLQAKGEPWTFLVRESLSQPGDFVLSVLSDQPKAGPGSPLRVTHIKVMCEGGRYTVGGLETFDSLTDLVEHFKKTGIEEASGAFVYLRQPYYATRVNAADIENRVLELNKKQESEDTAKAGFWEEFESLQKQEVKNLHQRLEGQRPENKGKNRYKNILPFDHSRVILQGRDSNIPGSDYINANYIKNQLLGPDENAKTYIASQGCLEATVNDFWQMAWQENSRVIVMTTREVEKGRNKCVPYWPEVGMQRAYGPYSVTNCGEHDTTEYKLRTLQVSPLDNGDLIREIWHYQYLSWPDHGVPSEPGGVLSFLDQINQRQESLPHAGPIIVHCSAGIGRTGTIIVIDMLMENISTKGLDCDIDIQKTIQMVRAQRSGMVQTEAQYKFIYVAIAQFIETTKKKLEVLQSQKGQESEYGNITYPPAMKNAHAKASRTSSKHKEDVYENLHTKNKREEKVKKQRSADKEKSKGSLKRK

Activity [1]: Active | Activity [2]: Active | Activity [3]: Active | Activity [5]: Active | inhibition [6]: Active | inhibition [7]: Active
Structure (SMILES): COC1=CC(c2cc3ccccc3[nH]2)=N/C1=C\c1ccc(-c2cc3ccccc3[nH]2)[nH]1
Activity [4]: Active | IC50 [8]: 15.9 µM

Structure (SMILES): COc1cc(-c2cc3ccccc3n2C(=O)OC(C)(C)C)[nH]c1/C=C1\C(=O)Nc2ccccc21
IC50 [8]: > 40 µM

Structure (SMILES): COC1=CC(c2cc3ccccc3[nH]2)=N/C1=C\c1[nH]c(C)cc1C [OBATOCLAX]
IC50 [8]: 12.1 µM

Structure (SMILES): COC1=CC(c2cccs2)=N/C1=C\c1[nH]c(C)cc1C
IC50 [8]: > 40 µM

Structure (SMILES): COc1cc(-c2cc3ccccc3[nH]2)[nH]c1C1SCCCS1
IC50 [8]: > 40 µM

Structure (SMILES): COC1=CC(c2cccs2)=N/C1=C\c1ccc[nH]1
IC50 [8]: > 40 µM

Activity [1]: Active | Activity [2]: Active | Activity [3]: Active | Activity [5]: Active | inhibition [6]: Active | inhibition [7]: Active
Structure (SMILES): COC1=CC(c2cc3cc(Br)ccc3[nH]2)=N/C1=C\c1ccc[nH]1
Activity [4]: Active | IC50 [8]: 6.3 µM

Structure (SMILES): COC1=CC(c2cc3ccccc3n2C(=O)OC(C)(C)C)=N/C1=C\c1ccc[nH]1
IC50 [8]: > 40 µM

Structure (SMILES): COC1=CC(c2cccs2)=N/C1=C\c1cccs1
IC50 [8]: 25.9 µM

Structure (SMILES): COC1=CC(c2cc3ccccc3[nH]2)=N/C1=C\c1cccs1
IC50 [8]: > 40 µM

Structure (SMILES): COC1=CC(c2cc3ccccc3n2C(=O)OC(C)(C)C)=N/C1=C\c1[nH]c(C)cc1C
IC50 [8]: 28.4 µM

Activity [1]: inactive | Activity [3]: inactive | Activity [5]: inactive | inhibition [6]: inactive
Structure (SMILES): COC1=CC(c2ccco2)=N/C1=C\c1ccc[nH]1
Activity [4]: inactive | IC50 [8]: > 40 µM

Activity [1]: Active | Activity [2]: Active | Activity [3]: Active | Activity [5]: Active | inhibition [6]: Active | inhibition [7]: Active
Structure (SMILES): COC1=CC(c2cc3ccccc3[nH]2)=N/C1=C\c1ccc[nH]1
Activity [4]: Active | IC50 [8]: 13.2 µM

Structure (SMILES): COc1cc(-c2cc3ccccc3n2C(=O)OC(C)(C)C)[nH]c1/C=C1/SC(=O)NC1=O
IC50 [8]: > 40 µM

Structure (SMILES): COc1cc(-c2cc3ccccc3[nH]2)[nH]c1/C=C1/SC(=O)NC1=O
IC50 [8]: 27.5 µM

Structure (SMILES): COc1cc(-c2cc3ccccc3[nH]2)[nH]c1/C=C1\C(=O)Nc2ccccc21
IC50 [8]: 35.4 µM
